# Screening data deposited in PubChem by The Scripps Research Institute Molecular Screening Center.
# TAAR1 antagonist = antagonists of human TAAR1; inhibition, % at 3 µM; CHO RD-HGA16 TAAR1, Fluo-8 calcium fluorescence, antagonist; 1.5% of 360,000 active; Q96RJ0; AID 624466;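 active = inhibition above a per-plate cutoff, the mean inhibition of test compounds on that plate plus 3 SD, cut at about 49% in these data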;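 note: 0% = DMSO plus EC80 beta-PEA response and 100% = DMSO alone without agonist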
# Target sequence (Q96RJ0 whole entry, looked up): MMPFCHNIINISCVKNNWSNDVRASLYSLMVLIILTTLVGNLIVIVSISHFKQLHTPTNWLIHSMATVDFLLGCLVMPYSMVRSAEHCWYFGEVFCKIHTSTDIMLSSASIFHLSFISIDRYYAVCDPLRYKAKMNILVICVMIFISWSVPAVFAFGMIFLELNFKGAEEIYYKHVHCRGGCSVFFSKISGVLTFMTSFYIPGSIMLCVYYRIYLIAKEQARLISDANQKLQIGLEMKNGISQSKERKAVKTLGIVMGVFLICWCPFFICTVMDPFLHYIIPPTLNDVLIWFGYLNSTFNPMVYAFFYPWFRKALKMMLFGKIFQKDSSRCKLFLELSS
#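 Material: RD-HGA16 CHO cells with stable hTAAR1 and Gα16; Dosing: single nominal final test compound concentration of 3 µM; Schedule: seeding 17-24 h prior, 75-min 37 °C, 30-min RT dye loading; Detection: kinetic Fluo-8 calcium fluorescence measurement; Measure: % inhibition from peak post-agonist over basal fluorescence ratio; Benchmarks: vehicle and agonist controls.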
# CHO parental Ca = counter-screen: ATP calcium response change in parental CHO cells. AID 463079. 0.63% of 330,000 active. parental CHO-K1, ATP-induced calcium, Fluo-8 fluorescence. inhibition, % at 5.6 µM;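 active = inhibition above that plate's mean sample inhibition plus 3 SD, cut at about 26% in these data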;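 note: 0% = ATP-challenged DMSO wells and 100% = DMSO wells without ATP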
#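 test system = CHO parental line | reagent = ATP stimulus | measured by = intracellular calcium via Fluo-8 no-wash fluorescent dye | control set = ATP and no-ATP DMSO wells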
# GPR7 antag = antagonists of human GPR7 (neuropeptides B/W receptor 1); 1.1% of 290,000 active; inhibition, % at 4.4 µM; GPR7-expressing cells, fluorescence antagonist assay; P48145; in the data active = inhibition above about 16%, passing the limit was not always enough;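 note: cells stimulated with the agonist NPW; 0% = agonist with vehicle and 100% = vehicle without agonist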
# Target sequence (P48145 whole entry, looked up): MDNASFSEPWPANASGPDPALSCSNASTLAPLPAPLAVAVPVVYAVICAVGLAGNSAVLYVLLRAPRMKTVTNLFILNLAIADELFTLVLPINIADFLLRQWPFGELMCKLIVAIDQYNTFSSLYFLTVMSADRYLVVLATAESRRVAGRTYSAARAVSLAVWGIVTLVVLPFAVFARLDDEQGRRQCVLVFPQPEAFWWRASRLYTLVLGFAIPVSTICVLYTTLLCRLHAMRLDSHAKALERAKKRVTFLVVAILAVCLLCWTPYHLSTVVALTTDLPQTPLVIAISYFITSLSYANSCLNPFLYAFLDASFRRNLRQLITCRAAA
# TAAR1 agonist = human TAAR1 agonism | Q96RJ0 | CHO RD-HGA16 TAAR1, Fluo-8 calcium fluorescence; vehicle wells 0%, saturating PEA agonist 100% | activation, % at 3 µM | 0.99% of 360,000 active;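 active = activation above the mean activation of all test compounds in the run plus 3 SD, cut at about 38% in these data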
#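 Assay system: CHO-derived RD-HGA16 cells with stable Gα16 and human TAAR1; timing: 17-24 h seeding, 75 min 37 °C dye, 30 min RT; read-out: % activation from peak over basal fluorescence ratio, DMSO-to-PEA scaled; measured by: kinetic Fluo-8 calcium fluorescence; benchmarks: low control DMSO, high control PEA (EC100); doses: 3 µM single concentration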
# OX1R antag-1 = OX1R (human) antagonism; OX1R-expressing cells, FRET antagonist read-out; inhibition, % at 6.6 µM; 1.8% of 330,000 active; in the data active = inhibition mostly above about 38%, no sharp cut-off; inactive = mostly below about 40%;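 note: 0% = agonist challenge alone and 100% = reference antagonist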
# OX1R antag-2 = blocks the human orexin 1 receptor. O43613. CHO/OX1R cells, Fluo-8 calcium fluorescence, orexin A. inhibition, % at 5 µM. 0.43% of 330,000 active. AID 434989;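 active = inhibition above its plate's threshold, mean inhibition of all tested compounds on the plate plus 3 SD, cut at about 37% in these data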;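 note: 0% = orexin A challenge wells and 100% = SB-334867-A antagonist wells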
# GPR7 antag cf = human GPR7 antagonism, confirmation assay; 52% of 2,400 active; GPR7-expressing cells, calcium fluorescence antagonist mode; inhibition, % at 4.4 µM; shares compounds with GPR7 antag; in the data active = inhibition above about 24%;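 note: stimulated with the GPR7 agonist NPW; 0% = agonist plus vehicle and 100% = vehicle alone without agonist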
# MCHR1 antagonist = MCHR1 (human) antagonism in GPR7 counter-screen. shares compounds with GPR7 antag. MCHR1-expressing cells, fluorescence antagonist assay. inhibition, % at 4.4 µM. 62% of 2,400 active; in the data active = inhibition above about 22%;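 note: 0% = vehicle with agonist and 100% = vehicle without agonist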
# The depositor's hits bear a star; . = not tested or not shown. Shown are actives, neighbours in structure and some others; about 4.5% of the full set was active somewhere.
SMILES,TAAR1 antagonist,CHO parental Ca,GPR7 antag,TAAR1 agonist,OX1R antag-1,OX1R antag-2,GPR7 antag cf,MCHR1 antagonist
COCCn1c(SCC(=O)N(C)c2ccccc2)nc2c([nH]c3ccccc32)c1=O,28,-28,31*,5,24,-16,-19,-2
Cc1ccc(SC2=C[C@@]3(O)CC[C@@H](O)[C@@](Sc4ccc(C)cc4)(C2=O)[C@H]3O)cc1,-12,.,.,-1,.,.,.,.
COC(=O)CNC(=O)c1c(-c2ccccc2Cl)noc1C,-1,-1,23*,12,0,2,-1,2
C=C(C1=CCN(S(=O)C(C)(C)C)[C@@H]1CCO)c1ccccc1 (some centres not stated),-14,.,.,1,.,.,.,.
Cc1ccccc1NC(=O)Cc1c[nH]c2ccccc12,6,2,1,2,9,8,.,.
CCC(C)CCN1C(Nc2ccccc2)=NC[C@@H]1Cc1ccccc1 (some centres not stated),-9,-25,.,21,14,-36,.,19
Cc1ccc(C2N(c3ccccc3)C(=S)N3CCCN23)cc1 (configuration not stated),7,-8,24*,6,39,-18,14,6
CC1=C(C(=O)N(C(C)C)C(C)C)CC(CC(=O)NCc2cccs2)C(=O)N1Cc1ccc(C(C)(C)C)cc1 (configuration not stated),-19,.,.,-2,.,.,.,.
COc1ccc(-c2csc(NC(=S)NC(=O)c3ccco3)n2)cc1,13,-5,-12,3,8,-1,.,.
CCC(C)NS(=O)(=O)c1ccc(NC(=O)c2cccs2)cc1 (configuration not stated),9,2,-7,7,28,6,.,.
COc1cccc(/C=C/C(=O)OCC(=O)c2c(N)n(C)c(=O)n(C)c2=O)c1,-13,-10,.,10,5,0,.,.
O=C(c1cccs1)N1CCC(c2ccccc2)C1 (configuration not stated),11,-13,21*,16,17,-4,7,-5
CN1CC[C@@H]2CN(S(=O)(=O)c3ccccc3)[C@H](c3ccccc3Br)C[C@@H]21,-1,.,.,2,.,.,.,.
COc1cccc(N2CCc3c(C)nc4ccc(Cl)cc4c32)c1,-63,.,36*,17,.,.,33*,34*
CS(=O)(=O)N(Cc1ccccc1)c1ccc(C(=O)N2CCN(c3cccc(Cl)c3)CC2)cc1,.,6,24*,.,-1,11,36*,70*
CCN(CC)S(=O)(=O)c1cc(NC(=O)CCc2c(C)noc2C)ccc1C,-4,-12,.,2,22,15,.,.
CCN(CC)S(=O)(=O)c1cccc(NC(=O)COc2ccc(C#N)cc2OC)c1,5,-10,-15,11,15,-30,.,.
CCOc1ccccc1N1CCN(C(=O)/C=C/c2cccc([N+](=O)[O-])c2)CC1,-44,-20,21*,-1,21,-8,32*,41*
Cc1nn(C)c(C)c1N1C(=O)c2cccc3c(N)ccc(c23)C1=O,64*,51*,22*,124*,19,62*,26*,38*
COc1ccccc1CNC(=O)c1n[nH]c2ccccc12,-6,-16,30*,0,5,-33,23,20
CC(=O)O[C@H]1[C@H](C)OC=C[C@@H]1OC(C)=O,-16,-3,10,1,9,-15,.,.
CCOC(=O)C1CCN(C(=O)c2ccc3c(c2)NC(=O)/C(=C\c2ccc(C)cc2)S3)CC1,-7,-38,33*,4,7,-33,22,46*
CCCCCCCCN1C(=O)[C@H](CC(=O)NCC2CCCCC2)C[C@@]2(C(=O)OCC)CCC=C12,-13,.,.,0,.,.,.,.
O=C(C1COc2ccccc2O1)N1CCc2ccccc2C1 (configuration not stated),7,-18,21*,9,8,-17,5,35*
O=C(CN1C(=O)/C(=C\c2cccc(Cl)c2)Sc2ccccc21)NCCCN1CCOCC1,16,-11,25*,4,11,0,26*,36*
SMILES,TAAR1 antagonist,CHO parental Ca,GPR7 antag,TAAR1 agonist,OX1R antag-1,OX1R antag-2,GPR7 antag cf,MCHR1 antagonist
CCCc1noc2c1/C(=N\O)CC(c1ccccc1)C2 (configuration not stated),-6,9,23*,-2,29,-2,41*,23*
O=C(NC1CCCCCCC1)C1c2ccccc2C(=O)N1Cc1ccco1 (configuration not stated),-9,-19,39*,2,7,-26,25*,17
COc1cc(=O)oc(C=O)c1C,-9,.,.,0,.,.,.,.
CCCOc1ccc2cc(C(=O)NCc3ccccc3)c(=O)oc2c1,-10,-8,-9,-1,13,-15,.,.
Cc1cc(Oc2cccnc2)ccc1NC(=O)CCc1c[nH]c2ccccc12,-1,.,.,1,.,.,.,.
Cc1ccc2nccc(C(=O)N3CCCC(Nc4ccc(C)c(C)c4)C3)c2c1 (configuration not stated),-26,-31,27*,0,38*,27,-5,-9
COc1ccc(Oc2c(Cl)cnn(-c3ccc(C)cc3)c2=O)cc1,7,-6,32*,12,11,-27,63*,1
COCOCCn1cc(CN2CCS(=O)(=O)N(Cc3ccc(-c4ccc(OC)cc4)cc3)C(C(C)C)C2=O)nn1 (configuration not stated),3,.,.,1,.,.,.,.
CCc1ccc([C@@H]2C[C@H]3CN(Cc4ccccc4OC)C(=O)[C@]34CCCN24)cc1,-9,-18,24*,7,10,-23,3,-1
Cc1cccc(C)c1N(CC(O)Cn1c2ccccc2c2ccccc21)S(C)(=O)=O (configuration not stated),19,-9,29*,9,32,13,37*,36*
C[C@H]1CN([C@@H](C)CO)C(=O)c2cc(Br)cnc2O[C@H]1CN(C)Cc1ccc(Oc2ccccc2)cc1,-25,.,.,-1,.,.,.,.
Cc1ccc(S(=O)(=O)NCc2ccc(C(=O)NCc3cccnc3)cc2)cc1,.,-14,23*,.,15,-18,-4,0
N#Cc1ccc(N)cc1OCCCN1CCCCC1,-15,.,.,2,.,.,.,.
CCN1CCN(c2ccc(NC(=O)CC3OC(=O)c4ccccc43)cc2C)CC1 (configuration not stated),-6,.,.,0,.,.,.,.
CC(C)(C)NCCOCCOc1ccc(Cl)cc1C(C)(C)C,7,-7,9,5,7,-19,.,.
